From ChEMBL document CHEMBL1139476, “Radioiodinated flavones for in vivo imaging of beta-amyloid plaques in the brain” (J Med Chem, 2005)

Legend:
[1] = test system: Stomach; experiment: Biodistribution per organ in ddY mouse stomach at 2 uCi, iv after 30 mins; type: ADME, organism-based; details: in vivo, 0.5 h
Method in brief: (§1)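 Normal mice injected intravenously with the 125I-labelled flavone; killed at each time point, stomach removed and counted in a γ counter. Value given as % injected dose per whole organ; mean (SD) of three to five animals per interval.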

[2] = test system: Liver; experiment: Biodistribution in ddY mouse liver at 2 uCi, iv after 60 mins; type: ADME, organism-based; details: in vivo, 1 h
Method in brief: (§2)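 Normal mice given the 125I-labelled flavone intravenously; killed at each time point postinjection, organs removed, weighed and counted in a γ counter. Radioactivity expressed as % injected dose per gram tissue; mean (SD) of three to five animals per interval.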

[3] = test system: Stomach; experiment: Biodistribution per organ in ddY mouse stomach at 2 uCi, iv after 60 mins; type: ADME, organism-based; details: in vivo, 1 h; method in brief: as §1
[4] = test system: Kidney; experiment: Biodistribution in ddY mouse kidney at 2 uCi, iv after 10 mins; type: ADME, organism-based; details: in vivo; method in brief: as §2
[5] = test system: Blood; experiment: Biodistribution in ddY mouse blood at 2 uCi, iv after 10 mins; type: ADME, organism-based; details: in vivo; method in brief: as §2
[6] = test system: Liver; experiment: Biodistribution in ddY mouse liver at 2 uCi, iv after 10 mins; type: ADME, organism-based; details: in vivo; method in brief: as §2
[7] = test system: Intestine; experiment: Biodistribution in ddY mouse intestine at 2 uCi, iv after 2 mins; type: ADME, organism-based; details: in vivo; method in brief: as §2
[8] = test system: Intestine; experiment: Biodistribution in ddY mouse intestine at 2 uCi, iv after 60 mins; type: ADME, organism-based; details: in vivo, 1 h; method in brief: as §2
[9] = test system: Blood; experiment: Biodistribution in ddY mouse blood at 2 uCi, iv after 30 mins; type: ADME, organism-based; details: in vivo, 0.5 h; method in brief: as §2
[10] = test system: Brain; experiment: Biodistribution in ddY mouse brain at 2 uCi, iv after 10 mins; type: ADME, organism-based; details: in vivo; method in brief: as §2
[11] = test system: Kidney; experiment: Biodistribution in ddY mouse kidney at 2 uCi, iv after 30 mins; type: ADME, organism-based; details: in vivo, 0.5 h; method in brief: as §2
[12] = test system: Liver; experiment: Biodistribution in ddY mouse liver at 2 uCi, iv after 30 mins; type: ADME, organism-based; details: in vivo, 0.5 h; method in brief: as §2
[13] = test system: Brain; experiment: Biodistribution in ddY mouse brain at 2 uCi, iv after 30 mins; type: ADME, organism-based; details: in vivo, 0.5 h; method in brief: as §2
[14] = test system: Brain; experiment: Biodistribution in ddY mouse brain at 2 uCi, iv after 60 mins; type: ADME, organism-based; details: in vivo, 1 h; method in brief: as §2
[15] = test system: Brain; experiment: Biodistribution in ddY mouse brain at 2 uCi, iv after 2 mins; type: ADME, organism-based; details: in vivo; method in brief: as §2
[16] = test system: Heart; experiment: Biodistribution in ddY mouse heart at 2 uCi, iv after 2 mins; type: ADME, organism-based; details: in vivo; method in brief: as §2
[17] = test system: Intestine; experiment: Biodistribution in ddY mouse intestine at 2 uCi, iv after 30 mins; type: ADME, organism-based; details: in vivo, 0.5 h; method in brief: as §2
[18] = test system: Spleen; experiment: Biodistribution in ddY mouse spleen at 2 uCi, iv after 60 mins; type: ADME, organism-based; details: in vivo, 1 h; method in brief: as §2
[19] = test system: Kidney; experiment: Biodistribution in ddY mouse kidney at 2 uCi, iv after 60 mins; type: ADME, organism-based; details: in vivo, 1 h; method in brief: as §2
[20] = test system: Spleen; experiment: Biodistribution in ddY mouse spleen at 2 uCi, iv after 30 mins; type: ADME, organism-based; details: in vivo, 0.5 h; method in brief: as §2
[21] = test system: Heart; experiment: Biodistribution in ddY mouse heart at 2 uCi, iv after 30 mins; type: ADME, organism-based; details: in vivo, 0.5 h; method in brief: as §2
[22] = test system: Stomach; experiment: Biodistribution per organ in ddY mouse stomach at 2 uCi, iv after 2 mins; type: ADME, organism-based; details: in vivo; method in brief: as §1
[23] = test system: Kidney; experiment: Biodistribution in ddY mouse kidney at 2 uCi, iv after 2 mins; type: ADME, organism-based; details: in vivo; method in brief: as §2
[24] = test system: Spleen; experiment: Biodistribution in ddY mouse spleen at 2 uCi, iv after 10 mins; type: ADME, organism-based; details: in vivo; method in brief: as §2
[25] = test system: Liver; experiment: Biodistribution in ddY mouse liver at 2 uCi, iv after 2 mins; type: ADME, organism-based; details: in vivo; method in brief: as §2
[26] = Partition coefficient, log P at pH 7.4; type: physicochemical; details: octanol/water
Method in brief: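 Radioiodinated tracer shaken 3 min at room temperature in 1-octanol and 0.1 M phosphate buffer pH 7.4, centrifuged 5 min. Equal aliquots of each layer counted; ratio of octanol to buffer counts, with octanol layer repartitioned until values were consistent. Triplicate, repeated three times; mean (SD) of three experiments.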

[27] = test system: Blood; experiment: Biodistribution in ddY mouse blood at 2 uCi, iv after 2 mins; type: ADME, organism-based; details: in vivo; method in brief: as §2
[28] = test system: Heart; experiment: Biodistribution in ddY mouse heart at 2 uCi, iv after 60 mins; type: ADME, organism-based; details: in vivo, 1 h; method in brief: as §2
[29] = test system: Stomach; experiment: Biodistribution per organ in ddY mouse stomach at 2 uCi, iv after 10 mins; type: ADME, organism-based; details: in vivo; method in brief: as §1
[30] = test system: Spleen; experiment: Biodistribution in ddY mouse spleen at 2 uCi, iv after 2 mins; type: ADME, organism-based; details: in vivo; method in brief: as §2
[31] = test system: Intestine; experiment: Biodistribution in ddY mouse intestine at 2 uCi, iv after 10 mins; type: ADME, organism-based; details: in vivo; method in brief: as §2
[32] = test system: Blood; experiment: Biodistribution in ddY mouse blood at 2 uCi, iv after 60 mins; type: ADME, organism-based; details: in vivo, 1 h; method in brief: as §2
[33] = test system: Heart; experiment: Biodistribution in ddY mouse heart at 2 uCi, iv after 10 mins; type: ADME, organism-based; details: in vivo; method in brief: as §2
[34] = molecular target: T1, Amyloid-beta precursor protein (Homo sapiens, UniProt P05067); experiment: Displacement of [125I]6-iodo-4'-dimethyaminofl avone from beta amyloid (1-40) protein aggregates
T1 sequence (P05067 whole entry): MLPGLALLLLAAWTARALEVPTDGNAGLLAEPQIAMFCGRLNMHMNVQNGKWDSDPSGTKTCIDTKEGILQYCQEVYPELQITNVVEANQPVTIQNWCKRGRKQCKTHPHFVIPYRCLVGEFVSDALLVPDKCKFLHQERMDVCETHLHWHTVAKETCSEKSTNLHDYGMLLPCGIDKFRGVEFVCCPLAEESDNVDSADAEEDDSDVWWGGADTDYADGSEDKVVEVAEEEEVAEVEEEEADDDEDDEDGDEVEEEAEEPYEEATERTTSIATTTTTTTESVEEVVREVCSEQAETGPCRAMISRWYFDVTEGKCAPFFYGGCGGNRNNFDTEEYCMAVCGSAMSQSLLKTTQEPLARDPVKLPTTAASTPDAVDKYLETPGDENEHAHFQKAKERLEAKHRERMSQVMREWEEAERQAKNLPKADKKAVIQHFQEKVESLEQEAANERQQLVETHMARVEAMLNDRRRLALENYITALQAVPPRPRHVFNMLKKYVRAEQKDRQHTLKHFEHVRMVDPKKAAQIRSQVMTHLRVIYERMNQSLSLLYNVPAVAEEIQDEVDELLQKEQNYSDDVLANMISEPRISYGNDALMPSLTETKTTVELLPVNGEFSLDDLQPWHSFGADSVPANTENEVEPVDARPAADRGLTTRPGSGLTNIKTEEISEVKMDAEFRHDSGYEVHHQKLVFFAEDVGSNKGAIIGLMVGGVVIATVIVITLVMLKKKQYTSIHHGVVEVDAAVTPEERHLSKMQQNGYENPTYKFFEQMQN

[35] = molecular target: T1, Amyloid-beta precursor protein; experiment: Displacement of [125I]6-iodo-4'-dimethyaminofl avone from beta amyloid (1-42) protein aggregates

| SMILES | Drug uptake [1] | Drug uptake [2] | Drug uptake [3] | Drug uptake [4] | Drug uptake [5] | Drug uptake [6] | Drug uptake [7] | Drug uptake [8] | Drug uptake [9] | Drug uptake [10] | Drug uptake [11] | Drug uptake [12] | Drug uptake [13] | Drug uptake [14] | Drug uptake [15] | Drug uptake [16] | Drug uptake [17] | Drug uptake [18] | Drug uptake [19] | Drug uptake [20] | other results |
| --- | --- | --- | --- | --- | --- | --- | --- | --- | --- | --- | --- | --- | --- | --- | --- | --- | --- | --- | --- | --- | --- |
| CNc1ccc(-c2cc(=O)c3cc([125I])ccc3o2)cc1 | 1.44 % ID/organ | 15.14 % ID/g | 1.8 % ID/organ | 5.21 % ID/g | 1.39 % ID/g | 25.28 % ID/g | 3.1 % ID/g | 21.48 % ID/g | 1.34 % ID/g | 3.68 % ID/g | 3.85 % ID/g | 18.61 % ID/g | 1.84 % ID/g | 1.19 % ID/g | 4.12 % ID/g | 4.87 % ID/g | 12.84 % ID/g | 1.52 % ID/g | 3.05 % ID/g | 1.76 % ID/g | Drug uptake [21]: 1.67 % ID/g; Drug uptake [22]: 0.78 % ID/organ; Drug uptake [23]: 8.13 % ID/g; Drug uptake [24]: 2.31 % ID/g; Drug uptake [25]: 16.28 % ID/g; logD [26]: 2.15; Drug uptake [27]: 1.89 % ID/g; Drug uptake [28]: 1.28 % ID/g; Drug uptake [29]: 0.87 % ID/organ; Drug uptake [30]: 2.57 % ID/g; Drug uptake [31]: 7.91 % ID/g; Drug uptake [32]: 1.5 % ID/g; Drug uptake [33]: 2.66 % ID/g |
| COc1ccc(-c2cc(=O)c3cc([125I])ccc3o2)cc1 | 0.55 % ID/organ | 1.88 % ID/g | 0.31 % ID/organ | 6.3 % ID/g | 1.19 % ID/g | 9.01 % ID/g | 3.52 % ID/g | 30.05 % ID/g | 0.4 % ID/g | 2.36 % ID/g | 4.51 % ID/g | 3.75 % ID/g | 0.51 % ID/g | 0.17 % ID/g | 4 % ID/g | 4.98 % ID/g | 22.51 % ID/g | 3.67 % ID/g | 1.46 % ID/g | 0.55 % ID/g | Drug uptake [21]: 0.84 % ID/g; Drug uptake [22]: 0.68 % ID/organ; Drug uptake [23]: 7.99 % ID/g; Drug uptake [24]: 1.38 % ID/g; Drug uptake [25]: 8.96 % ID/g; logD [26]: 2.41; Drug uptake [27]: 1.87 % ID/g; Drug uptake [28]: 0.47 % ID/g; Drug uptake [29]: 0.45 % ID/organ; Drug uptake [30]: 2.7 % ID/g; Drug uptake [31]: 14.39 % ID/g; Drug uptake [32]: 0.23 % ID/g; Drug uptake [33]: 2.25 % ID/g |
| O=c1cc(-c2ccc(O)cc2)oc2ccc([125I])cc12 | 1.56 % ID/organ | 4.78 % ID/g | 0.81 % ID/organ | 15.11 % ID/g | 1.58 % ID/g | 8.24 % ID/g | 3.12 % ID/g | 27.28 % ID/g | 0.66 % ID/g | 1.9 % ID/g | 6.45 % ID/g | 6.8 % ID/g | 0.52 % ID/g | 0.08 % ID/g | 3.31 % ID/g | 5.51 % ID/g | 22.01 % ID/g | 0.17 % ID/g | 1.66 % ID/g | 0.56 % ID/g | Drug uptake [21]: 0.53 % ID/g; Drug uptake [22]: 0.89 % ID/organ; Drug uptake [23]: 14.79 % ID/g; Drug uptake [24]: 1.55 % ID/g; Drug uptake [25]: 9.77 % ID/g; logD [26]: 1.92; Drug uptake [27]: 2.77 % ID/g; Drug uptake [28]: 0.12 % ID/g; Drug uptake [29]: 0.59 % ID/organ; Drug uptake [30]: 3.92 % ID/g; Drug uptake [31]: 11.26 % ID/g; Drug uptake [32]: 0.2 % ID/g; Drug uptake [33]: 1.6 % ID/g |
| CN(C)c1ccc(-c2cc(=O)c3cc([125I])ccc3o2)cc1 | 1.17 % ID/organ | 12.4 % ID/g | 1.06 % ID/organ | 4.31 % ID/g | 1.07 % ID/g | 21.85 % ID/g | 2.24 % ID/g | 18.64 % ID/g | 1.2 % ID/g | 3.61 % ID/g | 3.4 % ID/g | 15.71 % ID/g | 1.89 % ID/g | 0.99 % ID/g | 3.22 % ID/g | 5.63 % ID/g | 12.97 % ID/g | 1.18 % ID/g | 2.32 % ID/g | 1.58 % ID/g | Drug uptake [21]: 1.69 % ID/g; Drug uptake [22]: 0.73 % ID/organ; Drug uptake [23]: 8.33 % ID/g; Drug uptake [24]: 1.92 % ID/g; Drug uptake [25]: 15.41 % ID/g; logD [26]: 2.69; Drug uptake [27]: 1.87 % ID/g; Drug uptake [28]: 1.07 % ID/g; Drug uptake [29]: 0.63 % ID/organ; Drug uptake [30]: 2.72 % ID/g; Drug uptake [31]: 6.56 % ID/g; Drug uptake [32]: 1.15 % ID/g; Drug uptake [33]: 2.47 % ID/g |
| Nc1c(/N=N/c2ccc(-c3ccc(/N=N/c4cc(S(=O)(=O)O)c5ccccc5c4N)cc3)cc2)cc(S(=O)(=O)O)c2ccccc12 [CONGO RED] |  |  |  |  |  |  |  |  |  |  |  |  |  |  |  |  |  |  |  |  | Ki [34]: > 1000 nM; Ki [35]: > 1000 nM |
